High-throughput results as filed in PubChem BioAssay.
Only some compounds are listed: those with a hit (about 5.9% of all), similar ones and a draw of the others.
Measles CPE – compounds protecting cells from measles virus cytopathic effect, primary screen, measles RdRp inhibitor project, single point, MLSMR library, absorbance; Measles virus-infected cells, CPE protection; protection (pct of control), % at 4 µM; actives 1.5% (n = 140,000); in the data active = protection mostly above about 24%, no sharp cut-off; inactive = mostly below about 26%
Cav32 inh – Cav3.2 calcium influx blockers – cell-based, Fluo-4 calcium fluorescence, FDSS, MLSMR library, primary screen; Voltage-dependent T-type calcium channel subunit alpha-1H (Homo sapiens), O95180; Cav3.2-expressing cells; hits give low values; B-score at 10 µM; actives 4% (n = 100,000); AID 449739, 2010;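 active = single-dose well whose peak fluorescence ratio is a statistical outlier from its plate by either plate-standardised score or position-corrected B-score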
HIV Rev-RRE inh – HIV-1 Rev-RRE binding inhibitors, primary screen, biochemical, FRET, protein-RNA interaction; P05866; Rev peptide-RRE RNA binding; inhibition, % at 8 µM; actives 0.79% (n = 97,000); AID 704, 2007;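 active = inhibition above the screen-wide mean plus 3 SD, cut at about 35% in these data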
Target sequence (P05866 whole entry, looked up): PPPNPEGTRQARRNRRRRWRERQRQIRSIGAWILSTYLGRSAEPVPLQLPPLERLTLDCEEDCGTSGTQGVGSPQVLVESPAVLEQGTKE
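assay system = Cy5-tagged RRE RNA duplex with fluorescein-tagged Rev peptide | incubation = 5 + 15 min at 25 °C | also added = labelled Rev peptide | measure = % inhibition of FRET ratio versus controls | benchmarks = DMSO wells as 0% and neomycin B wells as 100% inhibition | measured by = FRET fluorescence readout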
PTK2B oligo ant – antagonists of Pyk2 self-association, primary screen, Q293 cells, FERM NanoBiT luminescence, HTS; Protein-tyrosine kinase 2-beta (Homo sapiens), Q14289; z-score (the deposit names both 25 µM and 10 µM); AID 1347419, 2020; hits give low values; actives 0.83% (n = 99,000);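 active = Z-score of -3 or lower, scaled per plate to the spread of control and sample wells; inactive = z-score above -3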;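 note: negative z-score means lost luminescence so less FERM oligomerization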
Phagocyt inh – inhibitors of macrophage phagocytosis, primary screen, imaging, J774A.1 cells, IgG beads | J774A.1 macrophage IgG-bead phagocytosis | inhibition, % at 5 µM | actives 0.07% (n = 110,000);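 active = inhibition above the mean of the plate negative controls plus 5 SD, cut at about 13% in these data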;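 note: phagocytic index as fraction of beads internalized from green versus red external bead signal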
DAT uptake mod – changed hDAT dopamine uptake under cocaine IC80, either direction, primary screen, cocaine antagonist project, cell-based, LLC-PK1 hDAT, [14C]-dopamine uptake, MLSMR; B-score at 10 µM; Sodium-dependent dopamine transporter (Homo sapiens), Q01959; LLC-PK1 hDAT cells, [14C]-dopamine uptake with cocaine IC80; actives deviate in either direction; actives 1.3% (n = 110,000);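 active = Z score or B-score, a plate-position-corrected score, falls beyond the plate's 99.7% confidence bounds, in either direction; inactive = both scores lie inside the 99.7% bounds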
Target sequence (Q01959 whole entry, looked up): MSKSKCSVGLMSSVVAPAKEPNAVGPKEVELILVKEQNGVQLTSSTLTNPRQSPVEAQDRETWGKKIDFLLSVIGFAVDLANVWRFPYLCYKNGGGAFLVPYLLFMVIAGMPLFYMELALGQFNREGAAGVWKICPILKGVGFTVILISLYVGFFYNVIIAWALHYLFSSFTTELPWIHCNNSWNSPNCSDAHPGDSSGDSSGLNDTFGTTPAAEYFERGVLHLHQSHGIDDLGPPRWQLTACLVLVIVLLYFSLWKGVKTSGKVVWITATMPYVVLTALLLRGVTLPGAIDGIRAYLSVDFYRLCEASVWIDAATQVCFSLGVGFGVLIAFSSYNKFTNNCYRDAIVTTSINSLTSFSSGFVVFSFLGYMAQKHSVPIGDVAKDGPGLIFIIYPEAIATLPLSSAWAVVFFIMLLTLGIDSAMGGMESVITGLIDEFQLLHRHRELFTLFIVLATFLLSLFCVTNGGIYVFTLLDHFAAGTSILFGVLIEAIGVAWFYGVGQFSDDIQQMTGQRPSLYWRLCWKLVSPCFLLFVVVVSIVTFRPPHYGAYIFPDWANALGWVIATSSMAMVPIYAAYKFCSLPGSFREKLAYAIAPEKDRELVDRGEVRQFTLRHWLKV
Each line names hits and unclear results; the compound was inactive in the other large screens; ! = not active in a repeat; [ ] = remark or other dose.

COc1ccc(S(=O)(=O)N(C(C)=O)c2ccc(OC(C)=O)c3ccccc23)cc1[N+](=O)[O-]	none (no result: Cav32 inh, HIV Rev-RRE inh, PTK2B oligo ant, DAT uptake mod)
FC(F)(F)c1cc(-c2ccco2)nc(NCc2cccnc2)n1	none (no result: Cav32 inh, Phagocyt inh, DAT uptake mod)
CN1CC2([N+](=O)[O-])CC=C(Oc3ccccc3)C([N+](=O)[O-])(C1)C2 (configuration not stated)	Measles CPE 30
CCN(CC)c1ccc2cc(C(N)=O)c(=O)oc2c1	HIV Rev-RRE inh 41 (no result: Phagocyt inh)
Cc1ccc(S(=O)(=O)CCC(=O)OCC(=O)c2ccc(C)c(C)c2)cc1	Measles CPE 30 (no result: Cav32 inh, HIV Rev-RRE inh, PTK2B oligo ant, DAT uptake mod)
COc1ccc(Nc2nnc(SCC(=O)/C=C3/N(C)c4ccccc4C3(C)C)s2)cc1	none (no result: Cav32 inh, HIV Rev-RRE inh, PTK2B oligo ant, DAT uptake mod)
CN1CCCC(n2nc(Cc3ccc(Cl)cc3)c3ccccc3c2=O)CC1 (configuration not stated)	none (no result: Measles CPE, HIV Rev-RRE inh, PTK2B oligo ant, Phagocyt inh)
COc1ccc(CC(=O)c2cc(OC)c(OC)cc2CC(=O)O)cc1OC	none
CC(C)CC(=O)NCCCCc1ccccc1	none (no result: Cav32 inh, HIV Rev-RRE inh, PTK2B oligo ant, DAT uptake mod)
COC(=O)CSc1ncc(OC)c(OC)n1	none (no result: Phagocyt inh)
O=S(=O)(c1ccc(Cl)cc1)N1CCCC1c1nc2ccccc2s1 (configuration not stated)	Cav32 inh -4.5 (no result: Phagocyt inh)
CCCN1C2=NCCCN2c2ccccc21	none (no result: Phagocyt inh)
CCOC(=O)c1ccccc1NS(=O)(=O)c1ccccc1	none
CCn1c(COc2cccc3ccccc23)nnc1SCC(=O)OC1CCCCC1	Cav32 inh -5.6
CCN(CC)Cc1c(O)ccc2c(=O)c(-c3ccc4c(c3)OCCO4)coc12	none
COc1cccc(NC(=O)Cc2cccs2)c1	none
COc1ccc(C(=O)CCc2nc3ccccc3s2)cc1	none (no result: Cav32 inh, HIV Rev-RRE inh, PTK2B oligo ant, DAT uptake mod)
COc1ccc(C(NC(=O)c2ccccc2F)NC(=O)c2ccccc2F)cc1	none (no result: Cav32 inh, HIV Rev-RRE inh, PTK2B oligo ant, DAT uptake mod)
COc1ccc(S(=O)(=O)C(C#N)c2nc3ccccc3nc2N2CCCCC2)cc1 (configuration not stated)	Cav32 inh -4.75
CSc1ccccc1NC(=O)CN(c1ccccc1Br)S(C)(=O)=O	none (no result: Cav32 inh, HIV Rev-RRE inh, PTK2B oligo ant, DAT uptake mod)
C=CCn1c(SCC(=O)N2CCOCC2)nc2sc3c(c2c1=O)CCCC3	DAT uptake mod 3.11
CCn1c(SCc2ccc(F)cc2)nnc1-c1nn(-c2ccccc2)ccc1=O	Measles CPE 54.6 (no result: Phagocyt inh)
O=C1CCC(=O)N1c1ccc(CSc2nnnn2C2CCCCC2)cc1	Measles CPE 19
CCCCn1nnc(NC(=O)COc2cc(C)ccc2C(C)C)n1	none
O=C(Nc1nc2ccccc2s1)C1CC(=O)N(c2ccc(Cl)cc2)C1 (configuration not stated)	Cav32 inh -4.69
COC(=O)Nc1cc(C(F)(F)F)ccc1N1CCN(c2ccccc2)CC1	Phagocyt inh 90
COc1cc(NC(=S)N2CCCC(CO)C2)c(OC)cc1Cl (configuration not stated)	none (no result: Cav32 inh, HIV Rev-RRE inh, PTK2B oligo ant, DAT uptake mod)
CNC(=O)NC(=O)C(C)OC(=O)c1cc2c(s1)CCCCC2 (configuration not stated)	Measles CPE 29 (no result: Cav32 inh, HIV Rev-RRE inh, PTK2B oligo ant, DAT uptake mod)
Cc1ccc(OCC(=O)Nc2nnn(C)n2)c(C)c1	DAT uptake mod -2.6
COc1cc(C(=O)Nc2ccc3c(c2)OCO3)ccc1-n1cnnn1	none
CC(CCc1ccccc1)NC(=O)CN1CCN(Cc2ccccc2)C1=O (configuration not stated)	none
O=C(CN(Cc1ccccc1)S(=O)(=O)c1ccccc1)N/N=C/c1ccc2c(c1)OCO2	Cav32 inh -4.2 (no result: Phagocyt inh)
O=C(CSc1nnc(COc2ccccc2)n1-c1ccccc1)c1cccs1	Cav32 inh -6.9 (no result: HIV Rev-RRE inh)
CCN(CC)c1ccc2cc(C(C)=O)c(=O)oc2c1	Measles CPE 43, Cav32 inh -10, HIV Rev-RRE inh 126[fluorescence artefact?]
COc1cc(/C=N/NC(=O)COc2ccc(Cl)cc2)ccc1OS(=O)(=O)c1ccc(C)cc1	DAT uptake mod -8.3
CN1CCc2c(sc3nc(SCC(=O)N4CCOCC4)nc(N)c23)C1	none (no result: HIV Rev-RRE inh)
O=[N+]([O-])c1ccc(N2CCC(=NOCc3ccc(Cl)cc3)CC2)cc1	Cav32 inh -5.7 (no result: Phagocyt inh)
CCNS(=O)(=O)c1ccc(NC(=O)c2cc(C(F)(F)F)nn2C)cc1	Measles CPE 101 (no result: Phagocyt inh)
Cc1ccc(CSCCNS(=O)(=O)c2ccc(C)cc2)cc1	none (no result: Cav32 inh, HIV Rev-RRE inh, PTK2B oligo ant, DAT uptake mod)
O=C(CNS(=O)(=O)c1ccc(Br)cc1)N1CCN(c2ccc(F)cc2)CC1	Cav32 inh -7.77 (no result: Phagocyt inh)
Cn1c(=O)c2c(nc(NCc3ccccc3)n2Cc2ccc(F)cc2)n(C)c1=O	Cav32 inh -6.8 (no result: PTK2B oligo ant, Phagocyt inh)
CCCn1cnc2c1c(=O)n(CCCCC(C)=O)c(=O)n2C	none (no result: Measles CPE, HIV Rev-RRE inh, PTK2B oligo ant, Phagocyt inh)
CN(C)c1[nH]c(=O)c(C#N)c2c1CCN2Cc1ccccc1	none
